These results are taken from ChEMBL document CHEMBL1128224 (J Med Chem, 1995).

The first assay has as its target Kappa-type opioid receptor (Cavia porcellus, UniProt P41144). As to the kind of experiment: The opioid receptor affinity(Ki) was evaluated by competition with 9 (Opioid receptor kappa 1) on guinea pig brain membranes. Further details: species or system Membrane.
Settings: not given
Molecule `N=C(N)NCCC[C@@H](NC(=O)c1cccc2c3c([nH]c12)[C@@H]1Oc2c(O)ccc4c2C12CCN(CC1CC1)C(C4)[C@]2(O)C3)C(=O)O` (stereo not given in full) gave an inhibitory constant (Ki) of 188 nM.
Still for that read-out and setting: for `O=C(O)C[C@@H](NC(=O)c1cccc2c3c([nH]c12)[C@@H]1Oc2c(O)ccc4c2C12CCN(CC1CC1)C(C4)[C@]2(O)C3)C(=O)O` (stereo not given in full) the value was 893 nM.
Molecule `NCCC[C@@H](NC(=O)c1cccc2c3c([nH]c12)[C@@H]1Oc2c(O)ccc4c2C12CCN(CC1CC1)C(C4)[C@]2(O)C3)C(=O)O` (stereo not given in full) gave a Ki of 57 nM.

Another assay has as its target Mu-type opioid receptor (Cavia porcellus) (UniProt P97266). Kind of assay: IC50 ratio was measured on Morphine(mu) in the guinea pig ileal longitudinal muscle(GPI) preparation. The format is tissue-based. Particulars: Muscle tissue.
Turning to `N=C(N)NCCC[C@@H](NC(=O)c1cccc2c3c([nH]c12)[C@@H]1Oc2c(O)ccc4c2C12CCN(CC1CC1)C(C4)[C@]2(O)C3)C(=O)O` (stereo not given in full), the IC50 ratio worked out at 1.3.
Take `O=C(O)C[C@@H](NC(=O)c1cccc2c3c([nH]c12)[C@@H]1Oc2c(O)ccc4c2C12CCN(CC1CC1)C(C4)[C@]2(O)C3)C(=O)O` (stereo not given in full): the IC50 ratio was 1.3.
Still for that read-out and setting: under `NCCC[C@@H](NC(=O)c1cccc2c3c([nH]c12)[C@@H]1Oc2c(O)ccc4c2C12CCN(CC1CC1)C(C4)[C@]2(O)C3)C(=O)O` (stereo not given in full) stands 3.

In the next assay the target is Delta-type opioid receptor (Mus musculus) (UniProt P32300). As to the kind of experiment: The antagonist potencies mediated through […] were expressed as Ke values calculated on DADLE(delta) in the mouse vas deferens(MVD) preparation. The format is functional.
Settings: not given
Put shortly: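 In electrically stimulated mouse vas deferens with DADLE as agonist, antagonist was preincubated 15 min at 100 nM unless otherwise specified. Ke = [antagonist]/(IC50 ratio − 1) from the Schild relationship, averaged over at least three IC50 ratio determinations.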
As to `N=C(N)NCCC[C@@H](NC(=O)c1cccc2c3c([nH]c12)[C@@H]1Oc2c(O)ccc4c2C12CCN(CC1CC1)C(C4)[C@]2(O)C3)C(=O)O` (stereo not given in full), the Ke is 3.3 nM.
The same measure, in the same setting: for `O=C(O)C[C@@H](NC(=O)c1cccc2c3c([nH]c12)[C@@H]1Oc2c(O)ccc4c2C12CCN(CC1CC1)C(C4)[C@]2(O)C3)C(=O)O` (stereo not given in full) the value was 1.1 nM; for `NCCC[C@@H](NC(=O)c1cccc2c3c([nH]c12)[C@@H]1Oc2c(O)ccc4c2C12CCN(CC1CC1)C(C4)[C@]2(O)C3)C(=O)O` (stereo not given in full), 1.8 nM.

In a further assay the target is T1, Opioid receptors; delta & kappa (Homo sapiens) (UniProt P41145+P41143). As to the kind of experiment: Selectivity as the ratio of Ki value towards kappa receptor to that of delta 1 receptor. The format is protein assay.
Settings: not given
For `N=C(N)NCCC[C@@H](NC(=O)c1cccc2c3c([nH]c12)[C@@H]1Oc2c(O)ccc4c2C12CCN(CC1CC1)C(C4)[C@]2(O)C3)C(=O)O` (stereo not given in full), the Selectivity worked out at 1180.
On to `O=C(O)C[C@@H](NC(=O)c1cccc2c3c([nH]c12)[C@@H]1Oc2c(O)ccc4c2C12CCN(CC1CC1)C(C4)[C@]2(O)C3)C(=O)O` (stereo not given in full), for which the Selectivity was found to be 6250.
Regarding `NCCC[C@@H](NC(=O)c1cccc2c3c([nH]c12)[C@@H]1Oc2c(O)ccc4c2C12CCN(CC1CC1)C(C4)[C@]2(O)C3)C(=O)O` (stereo not given in full), the Selectivity was found to be 320.

The target of another assay is Mu-type opioid receptor (Mus musculus) (UniProt P42866). As to the kind of experiment: Antagonist activity against the mu opioid receptor using morphine as agonist at 20 pmol/kg (icv) was determined as ratio of ED50 of antagonist to the control (ED50 of control = 9.7 (8.6-10.9) umol/kg). The format is functional.
Settings: not given
With `O=C(O)C[C@@H](NC(=O)c1cccc2c3c([nH]c12)[C@@H]1Oc2c(O)ccc4c2C12CCN(CC1CC1)C(C4)[C@]2(O)C3)C(=O)O` (stereo not given in full), the ED50 ratio worked out at 1.

The next assay deals with Mu-type opioid receptor (Cavia porcellus, UniProt P97266). Kind of assay: The opioid receptor affinity(Ki) was evaluated by competition with [3H]DAMGO (mu) on guinea pig brain membranes. Further details: species or system Membrane.
Settings: not given
Molecule `N=C(N)NCCC[C@@H](NC(=O)c1cccc2c3c([nH]c12)[C@@H]1Oc2c(O)ccc4c2C12CCN(CC1CC1)C(C4)[C@]2(O)C3)C(=O)O` (stereo not given in full) returned an inhibition constant Ki of 333 nM.
The same measure, in the same setting: under `O=C(O)C[C@@H](NC(=O)c1cccc2c3c([nH]c12)[C@@H]1Oc2c(O)ccc4c2C12CCN(CC1CC1)C(C4)[C@]2(O)C3)C(=O)O` (stereo not given in full) stands 368 nM; under `NCCC[C@@H](NC(=O)c1cccc2c3c([nH]c12)[C@@H]1Oc2c(O)ccc4c2C12CCN(CC1CC1)C(C4)[C@]2(O)C3)C(=O)O` (stereo not given in full), 136 nM.

The subject of another assay is Mus musculus. As to the kind of experiment: Intracerebroventricular dose required to produce an equivalnet antagonism of DPDPE-induced antinociception.
Settings: not given
The format is functional. Put shortly: (§1)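 In the mouse tail-flick assay against DPDPE-induced antinociception, the antagonist was given icv or iv. […] The iv/icv value is the ratio of these two doses.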
With `O=C(O)C[C@@H](NC(=O)c1cccc2c3c([nH]c12)[C@@H]1Oc2c(O)ccc4c2C12CCN(CC1CC1)C(C4)[C@]2(O)C3)C(=O)O` (stereo not given in full), the Dose came out at 12.5 pM/kg.

In the next assay the target is Delta-type opioid receptor (Mus musculus) (UniProt P32300). As to the kind of experiment: IC50 ratio was measured on DADLE (delta) in the mouse vas deferens (MVD) preparation.
Settings: not given
As for `N=C(N)NCCC[C@@H](NC(=O)c1cccc2c3c([nH]c12)[C@@H]1Oc2c(O)ccc4c2C12CCN(CC1CC1)C(C4)[C@]2(O)C3)C(=O)O` (stereo not given in full), the IC50 ratio is 31.
Still for that read-out and setting: for `O=C(O)C[C@@H](NC(=O)c1cccc2c3c([nH]c12)[C@@H]1Oc2c(O)ccc4c2C12CCN(CC1CC1)C(C4)[C@]2(O)C3)C(=O)O` (stereo not given in full) the value was 89; for `NCCC[C@@H](NC(=O)c1cccc2c3c([nH]c12)[C@@H]1Oc2c(O)ccc4c2C12CCN(CC1CC1)C(C4)[C@]2(O)C3)C(=O)O` (stereo not given in full), 58.

A further assay addresses T1, Opioid receptors; delta & kappa (Homo sapiens). Kind of assay: Selectivity as the ratio of IC50 value against delta receptor to that of kappa receptor. It is filed as protein assay.
Settings: not given
On to `N=C(N)NCCC[C@@H](NC(=O)c1cccc2c3c([nH]c12)[C@@H]1Oc2c(O)ccc4c2C12CCN(CC1CC1)C(C4)[C@]2(O)C3)C(=O)O` (stereo not given in full), for which the Selectivity came to 27.
The same measure, in the same setting: for `O=C(O)C[C@@H](NC(=O)c1cccc2c3c([nH]c12)[C@@H]1Oc2c(O)ccc4c2C12CCN(CC1CC1)C(C4)[C@]2(O)C3)C(=O)O` (stereo not given in full) the value was 30.
Same read-out and setting: under `NCCC[C@@H](NC(=O)c1cccc2c3c([nH]c12)[C@@H]1Oc2c(O)ccc4c2C12CCN(CC1CC1)C(C4)[C@]2(O)C3)C(=O)O` (stereo not given in full) stands 63.

Tested on in a further assay: not listed separately
As to the kind of experiment: Antagonist activity against the delta1 opioid receptor using DPDPE as agonist at 20 pmol/kg (icv) was determined as ratio of ED50 of antagonist to the control (ED50 of control = 8.6 (6.5-11.1) nmol/kg).
Settings: not given
The format is functional.
On to `O=C(O)C[C@@H](NC(=O)c1cccc2c3c([nH]c12)[C@@H]1Oc2c(O)ccc4c2C12CCN(CC1CC1)C(C4)[C@]2(O)C3)C(=O)O` (stereo not given in full), for which the ED50 ratio is given as 2.6.

Another assay deals with T2, Opioid receptors; mu & delta (Homo sapiens) (UniProt P41143+P35372). As to the kind of experiment: Selectivity as the ratio of IC50 value against delta receptor to that of mu receptor. The format is protein assay.
Settings: not given
With `N=C(N)NCCC[C@@H](NC(=O)c1cccc2c3c([nH]c12)[C@@H]1Oc2c(O)ccc4c2C12CCN(CC1CC1)C(C4)[C@]2(O)C3)C(=O)O` (stereo not given in full), the Selectivity worked out at 24.
In the case of `O=C(O)C[C@@H](NC(=O)c1cccc2c3c([nH]c12)[C@@H]1Oc2c(O)ccc4c2C12CCN(CC1CC1)C(C4)[C@]2(O)C3)C(=O)O` (stereo not given in full), the Selectivity stood at 67.
Still for that read-out and setting: under `NCCC[C@@H](NC(=O)c1cccc2c3c([nH]c12)[C@@H]1Oc2c(O)ccc4c2C12CCN(CC1CC1)C(C4)[C@]2(O)C3)C(=O)O` (stereo not given in full) stands 20.

Another assay concerns the target Kappa-type opioid receptor (Cavia porcellus) (UniProt P41144). As to the kind of experiment: IC50 ratio was measured on ethylketazocine (Opioid receptor kappa 1) in the guinea pig ileal longitudinal muscle(GPI) preparation.
Settings: not given
For the molecule `N=C(N)NCCC[C@@H](NC(=O)c1cccc2c3c([nH]c12)[C@@H]1Oc2c(O)ccc4c2C12CCN(CC1CC1)C(C4)[C@]2(O)C3)C(=O)O` (stereo not given in full), the IC50 ratio came to 1.2.
The same measure, in the same setting: for `O=C(O)C[C@@H](NC(=O)c1cccc2c3c([nH]c12)[C@@H]1Oc2c(O)ccc4c2C12CCN(CC1CC1)C(C4)[C@]2(O)C3)C(=O)O` (stereo not given in full) the value was 2.1.
With `NCCC[C@@H](NC(=O)c1cccc2c3c([nH]c12)[C@@H]1Oc2c(O)ccc4c2C12CCN(CC1CC1)C(C4)[C@]2(O)C3)C(=O)O` (stereo not given in full), the IC50 ratio came to 0.9.

For the next assay, the target named is Delta-type opioid receptor (Homo sapiens) (UniProt P41143). The conditions noted are these: 0.8 umol/kg.
On to `O=C(O)C[C@@H](NC(=O)c1cccc2c3c([nH]c12)[C@@H]1Oc2c(O)ccc4c2C12CCN(CC1CC1)C(C4)[C@]2(O)C3)C(=O)O` (stereo not given in full), for which the ED50 ratio stood at 2.3.

A further assay has as its target T2, Opioid receptors; mu & delta (Homo sapiens). As to the kind of experiment: Selectivity as the ratio of Ki value towards mu receptor to that of delta 1 receptor. The format is protein assay.
Settings: not given
For the molecule `N=C(N)NCCC[C@@H](NC(=O)c1cccc2c3c([nH]c12)[C@@H]1Oc2c(O)ccc4c2C12CCN(CC1CC1)C(C4)[C@]2(O)C3)C(=O)O` (stereo not given in full), the Selectivity came to 2100.
Same read-out and setting: under `O=C(O)C[C@@H](NC(=O)c1cccc2c3c([nH]c12)[C@@H]1Oc2c(O)ccc4c2C12CCN(CC1CC1)C(C4)[C@]2(O)C3)C(=O)O` (stereo not given in full) stands 2570; under `NCCC[C@@H](NC(=O)c1cccc2c3c([nH]c12)[C@@H]1Oc2c(O)ccc4c2C12CCN(CC1CC1)C(C4)[C@]2(O)C3)C(=O)O` (stereo not given in full), 756.

The test system of a further assay is Mus musculus. Kind of assay: Intravenous dose required to produce an equivalnet antagonism of DPDPE-induced antinociception. It is filed as functional.
Settings: not given
The method in brief:
as §1
Take `O=C(O)C[C@@H](NC(=O)c1cccc2c3c([nH]c12)[C@@H]1Oc2c(O)ccc4c2C12CCN(CC1CC1)C(C4)[C@]2(O)C3)C(=O)O` (stereo not given in full): the Dose turned out to be 0.62 µM/kg.

One may read the Ki as a measure of affinity in units of concentration, obtained from inhibition or displacement.
